Like-named read-outs stand apart in the source and are kept apart here.
Experiments:
Type in all cases: cell-based
LPA3 = target: T1, LPA3 (Homo sapiens, UniProt Q9UBY5); assay: LPA-elicited Ca2+ transients in RH7777 cells stably expressing LPA3; conditions: for Effect on LPA3: heterologously expressed LPA3
T1 sequence (Q9UBY5 1-353): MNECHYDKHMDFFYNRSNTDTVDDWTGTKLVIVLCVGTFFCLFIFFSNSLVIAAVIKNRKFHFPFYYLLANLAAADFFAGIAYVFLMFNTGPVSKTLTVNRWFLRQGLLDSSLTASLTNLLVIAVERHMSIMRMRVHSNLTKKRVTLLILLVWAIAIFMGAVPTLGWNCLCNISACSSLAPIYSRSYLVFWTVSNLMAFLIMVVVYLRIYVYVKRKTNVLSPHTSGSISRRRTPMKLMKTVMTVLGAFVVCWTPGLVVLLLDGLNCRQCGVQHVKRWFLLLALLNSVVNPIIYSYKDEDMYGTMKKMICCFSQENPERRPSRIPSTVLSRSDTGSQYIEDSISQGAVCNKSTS

LPA4 = LPA4 (Homo sapiens, UniProt Q99677); assay: LPA-elicited Ca2+ transients in CHO cells stably expressing LPA4; conditions: for Effect on LPA4: Table II, heterologously expressed LPA4
LPA4, sequence (Q99677 whole entry): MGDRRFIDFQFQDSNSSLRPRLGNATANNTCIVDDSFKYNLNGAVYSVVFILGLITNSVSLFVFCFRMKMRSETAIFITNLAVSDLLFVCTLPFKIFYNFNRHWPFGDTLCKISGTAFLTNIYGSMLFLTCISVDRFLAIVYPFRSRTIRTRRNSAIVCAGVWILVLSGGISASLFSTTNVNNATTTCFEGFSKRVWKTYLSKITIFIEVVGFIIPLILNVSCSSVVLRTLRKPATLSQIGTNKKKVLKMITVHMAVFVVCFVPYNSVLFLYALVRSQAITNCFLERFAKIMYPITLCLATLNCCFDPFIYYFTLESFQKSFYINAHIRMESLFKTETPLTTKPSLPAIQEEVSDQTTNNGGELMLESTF

LPA1 = LPA1 (Homo sapiens, UniProt Q92633); assay: LPA-elicited Ca2+ transients in RH7777 cells stably expressing LPA1; conditions: for Effect on LPA1: heterologously expressed LPA1
LPA1, sequence (Q92633 whole entry): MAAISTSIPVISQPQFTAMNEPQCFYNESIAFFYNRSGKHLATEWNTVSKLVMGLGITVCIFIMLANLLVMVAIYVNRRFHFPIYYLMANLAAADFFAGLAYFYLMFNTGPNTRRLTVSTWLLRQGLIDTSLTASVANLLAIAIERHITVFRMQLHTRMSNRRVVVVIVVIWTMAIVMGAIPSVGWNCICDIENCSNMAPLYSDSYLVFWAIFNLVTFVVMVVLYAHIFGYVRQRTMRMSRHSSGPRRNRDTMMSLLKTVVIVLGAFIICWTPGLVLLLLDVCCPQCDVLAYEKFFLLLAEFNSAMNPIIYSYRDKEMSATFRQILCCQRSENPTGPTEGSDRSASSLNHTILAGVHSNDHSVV
Method in brief: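 RH7777 cells stably expressing receptor, seeded on poly-L-lysine-coated wells at 5 × 10^4 cells/well overnight. Serum-starved 6 h in modified Krebs buffer (pH 7.4), loaded with Fura-2 AM for 35 min with 2% pluronic acid. Ca2+ recorded as the ratio of 520 nm emission at 340/380 nm excitation. Albumin arm: 15 µM BSA for 5 min before LPA. Quadruplicate.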

LPA2 = LPA2 (Homo sapiens, UniProt Q9HBW0); assay: LPA-elicited Ca2+ transients in RH7777 cells stably expressing LPA2; conditions: for Effect on LPA2: heterologously expressed LPA2
LPA2, sequence (Q9HBW0 whole entry): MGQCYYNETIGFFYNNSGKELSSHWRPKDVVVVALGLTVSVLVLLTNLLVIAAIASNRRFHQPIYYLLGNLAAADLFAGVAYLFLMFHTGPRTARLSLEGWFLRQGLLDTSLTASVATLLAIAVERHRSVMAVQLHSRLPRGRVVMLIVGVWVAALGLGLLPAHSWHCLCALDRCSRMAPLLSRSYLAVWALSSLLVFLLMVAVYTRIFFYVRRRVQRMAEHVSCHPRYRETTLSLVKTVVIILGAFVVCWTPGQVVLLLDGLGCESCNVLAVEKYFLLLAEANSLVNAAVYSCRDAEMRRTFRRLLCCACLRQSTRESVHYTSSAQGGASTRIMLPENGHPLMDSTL

LPA5 = LPA5 (Homo sapiens, UniProt Q9H1C0); assay: LPA-elicited Ca2+ transients in RH7777 cells transiently transfected with LPA5; conditions: for Effect on LPA5: heterologously expressed LPA5; for Emax: relative to LPA 18:1
LPA5, sequence (Q9H1C0 whole entry): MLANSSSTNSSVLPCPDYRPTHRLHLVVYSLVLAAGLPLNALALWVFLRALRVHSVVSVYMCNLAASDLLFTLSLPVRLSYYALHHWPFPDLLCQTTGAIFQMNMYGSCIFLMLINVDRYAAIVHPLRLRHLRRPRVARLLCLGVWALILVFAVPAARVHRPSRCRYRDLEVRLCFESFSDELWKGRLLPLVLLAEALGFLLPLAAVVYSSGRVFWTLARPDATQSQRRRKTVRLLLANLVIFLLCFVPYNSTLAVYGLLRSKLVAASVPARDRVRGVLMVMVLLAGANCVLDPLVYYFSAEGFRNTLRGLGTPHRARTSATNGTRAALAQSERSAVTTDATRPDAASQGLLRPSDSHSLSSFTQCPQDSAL

human platelets = assay: Measurement of platelet cAMP; conditions: LPA 0.02–40 µM, 30 s–15 min; iloprost 50 nM, 1 minute
Method in brief: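 Human platelets from PRP pretreated with acetylsalicylic acid 1 mM and apyrase 0.3 U/mL (15 min, 37°C), washed, resuspended at 400,000/µL in HEPES buffer with glucose and apyrase (pH 7.4). Stirred suspensions were warmed 2 min at 37°C, then exposed to agonist for the set time. cAMP was measured by enzyme immunoassay. Mean ± SD, n=3 donors; Student's test, P 0.05.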

washed human platelets = assay: Platelet shape change; conditions: read-out: Platelets EC50, Table IV, n=4, mean ± SD
Method in brief: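 Washed human platelets were prepared from aspirin (1 mM)/apyrase-treated PRP and resuspended at 400,000/µL in HEPES buffer (pH 7.4) with glucose and 0.6 U/mL apyrase. Stirred at 1100 rpm and 37°C for 2 min, then given increasing agonist concentrations in methanol or FAF-BSA buffer (lipid:BSA 4:1). Shape change read as the fall in light transmission in an aggregometer. Four donors.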

[1] = read-out: LPA5 transiently transfected RH7777 cells EC50, Table IV, mean ± SD
[2] = 15µM FAF-BSA, 5 min pre-incubation

With CCCCCCCCCCCCCCCC(=O)N[C@@H](COP(=O)(O)O)C(=O)O [NPSPA, N-palmitoyl-serine phosphoric acid] the “Effect on LPA3” value (LPA3; Table II) was “Partial agonist”, the EC50 (LPA3; Table II, LPA3) was 730 nM and the Emax (LPA3; Table II, LPA3, relative to LPA 18:1) was 81%. The “Effect on LPA4” value (LPA4) was “No effect”, the “Effect on LPA1” value (LPA1; Table II) was “Partial agonist” and the EC50 (LPA1; Table II, LPA1) was 740 nM. The Emax (LPA1; Table II, LPA1, relative to LPA 18:1) was 63%, the “Effect on LPA2” value (LPA2; Table II) was “Partial agonist” and the EC50 (LPA2; Table II, LPA2) was 11900 nM. The Emax (LPA2; Table II, LPA2, relative to LPA 18:1) was 46%, the “Effect on LPA5” value (LPA5; Table II) was “Partial agonist” and the EC50 (LPA5; Table II, LPA5) was 420 nM. It also gave an Emax (LPA5; Table II, LPA5) of 23%.

For CCCCCCCCCCCCCCCC(=O)N[C@@H](Cc1ccc(OP(=O)(O)O)cc1)C(=O)O [NPTPA, N-palmitoyl-tyrosine phosphoric acid], the “Effect on LPA3” value (LPA3; Table II) was “No effect”, the “Effect on LPA4” value (LPA4) was “No effect” and the “Effect on LPA1” value (LPA1; Table II) was “Antagonist”. For the same compound, the Ki (LPA1; Table II, LPA1, inhibitory binding constant) was 530 nM, the Ki (LPA1; read-out: Ki at LPA1, text b35) was 533 nM and the “Effect on LPA2” value (LPA2; Table II) was “No effect”. For the same compound, the “Effect on LPA5” value (LPA5; Table II) was “Partial agonist” and the Emax (LPA5; Table II, LPA5) was 72.0%.

In the case of CCCCCCCCCCCCCCCC(=O)OC[C@@H](O)COP(=O)(O)O [acyl-LPA 16:0], the “Change in platelet cAMP levels” value (human platelets) is reported as “did not affect”.

With CCCCCCCCCCCCCCCCOC[C@@H](O)COP(=O)(O)O [alkyl-LPA 16:0] the “Change in platelet cAMP levels” value (human platelets) was “did not affect”, the EC50 (washed human platelets) was 4.6 ± 0.98 nM and the EC50 (LPA5; [1]) was 4.1 ± 2.1 nM.

CCCCCCCCCCCCCCCCCCOC[C@@H](O)COP(=O)(O)O [alkyl-LPA 18:0] gave an EC50 (washed human platelets) of 20.2 ± 17.5 nM and an EC50 (LPA5; [1]) of 69.9 ± 21.4 nM.

For CC#CCC(C)[C@H](O)/C=C/[C@@H]1[C@H]2C/C(=C/CCCC(=O)O)C[C@H]2C[C@H]1O (stereo partly drawn) [iloprost], the “Change in platelet cAMP levels” value (human platelets) was “robust increase”.

“fatty acid free bovine serum albumin [FAF-BSA]” was tested, and the “Effect on activation of LPA3 by LPA” value (LPA3; [2]) was “did not inhibit”, the “Inhibition of LPA4 activation” value (LPA4; [2]) was 40% and the “Effect on activation of LPA1 by LPA” value (LPA1; [2]) was “did not inhibit”. The “Effect on activation of LPA2 by LPA” value (LPA2; [2]) was “did not inhibit” and the “Effect on activation of LPA5 by LPA” value (LPA5; [2]) was “did not inhibit”.
